Reference: ChEMBL document CHEMBL4831519, “Discovery of the first-in-class dual PPARδ/γ partial agonist for the treatment of metabolic syndrome” (Eur J Med Chem, 2021)
The source made the active and inactive calls. The rule behind the calls is not given here.

Experiments:
[1] = molecular target: T1, Peroxisome proliferator-activated receptor alpha (Homo sapiens, UniProt Q07869); assay: Agonist activity at human PPARalpha transfected in human HepG2 cells incubated for 18 hrs by Renilla/Firefly dual-luciferase reporter assay; type: cell-based
T1 sequence (Q07869 whole entry): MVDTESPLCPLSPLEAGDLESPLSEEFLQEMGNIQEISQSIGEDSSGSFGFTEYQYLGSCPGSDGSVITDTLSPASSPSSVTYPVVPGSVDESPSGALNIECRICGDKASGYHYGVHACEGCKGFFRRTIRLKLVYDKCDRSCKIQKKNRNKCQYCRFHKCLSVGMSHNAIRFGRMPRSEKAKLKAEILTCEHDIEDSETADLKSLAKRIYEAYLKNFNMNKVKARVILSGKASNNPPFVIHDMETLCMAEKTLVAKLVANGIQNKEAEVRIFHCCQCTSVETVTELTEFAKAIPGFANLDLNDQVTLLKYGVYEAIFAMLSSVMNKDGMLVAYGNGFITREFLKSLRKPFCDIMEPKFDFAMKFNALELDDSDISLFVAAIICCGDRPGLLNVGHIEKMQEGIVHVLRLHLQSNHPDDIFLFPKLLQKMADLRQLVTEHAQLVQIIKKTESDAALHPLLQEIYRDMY

[2] = molecular target: T2, Peroxisome proliferator-activated receptor delta (Homo sapiens, UniProt Q03181); assay: Agonist activity at human PPARdelta transfected in human HEK293 cells incubated for 18 hrs by Renilla/Firefly dual-luciferase reporter assay; type: cell-based
T2 sequence (Q03181 whole entry): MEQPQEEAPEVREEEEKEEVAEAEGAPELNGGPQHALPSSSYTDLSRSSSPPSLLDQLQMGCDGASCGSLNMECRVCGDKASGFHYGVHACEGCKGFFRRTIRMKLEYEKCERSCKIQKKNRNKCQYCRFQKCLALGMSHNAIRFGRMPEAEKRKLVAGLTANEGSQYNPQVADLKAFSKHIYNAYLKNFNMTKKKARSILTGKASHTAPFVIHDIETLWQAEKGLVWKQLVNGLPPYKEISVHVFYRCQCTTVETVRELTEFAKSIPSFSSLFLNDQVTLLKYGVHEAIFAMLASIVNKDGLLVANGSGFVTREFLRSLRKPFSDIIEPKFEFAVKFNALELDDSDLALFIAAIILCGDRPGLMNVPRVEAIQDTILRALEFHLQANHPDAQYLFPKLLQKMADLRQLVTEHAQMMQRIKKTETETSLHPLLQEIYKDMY

[3] = Toxicity in ob/ob mouse assessed as weight gain at 10 mg/kg, po administered once daily for 30 days and measured every 5 days; type: organism-based; conditions: in vivo, 720 h, time 30 day
Method in brief: (§1)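 Food and water intake measured daily and body weight every 5 days. n = 6, mean SD; Student's t-test vs vehicle, with one-way ANOVA/Tukey.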

[4] = Induction of hepatic steatosis in ob/ob mouse at 10 mg/kg, po administered once daily for 30 days by hematoxylin-eosin staining based histopathological analysis; type: organism-based; conditions: in vivo, 720 h, time 30 day
Method in brief: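 Liver sections were stained with hematoxylin-eosin and viewed at 400× for steatosis and ballooning, with normal controls included.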

[5] = organism: Mus musculus; conditions: dose 10.0 mg/kg, time 30.0 day
[6] = organism: Mus musculus; conditions: dose 10.0 mg/kg, time 30.0 day; remark: listed apart in the source
[7] = organism: Mus musculus; conditions: dose 10.0 mg/kg, time 30.0 day; remark: listed apart in the source
[8] = organism: Mus musculus; conditions: dose 10.0 mg/kg, time 30.0 day; remark: listed apart in the source
[9] = organism: Mus musculus; conditions: dose 10.0 mg/kg, time 30.0 day; remark: listed apart in the source
[10] = organism: Mus musculus; conditions: dose 10.0 mg/kg, time 30.0 day; remark: listed apart in the source
[11] = Clearance in Sprague-Dawley rat at 3 mg/kg, po measured for 24 hrs by LC-MS/MS analysis; type: ADME, organism-based; conditions: in vivo
Method in brief: (§2)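 Male SD rats (eight weeks old at purchase) dosed orally at 3 mg/kg. Plasma profile followed over 0–24 h to derive AUC0–24h, Cmax, CL and T1/2. Values are mean SD of four rats.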

[12] = Cmax in Sprague-Dawley rat at 3 mg/kg, po measured for 24 hrs by LC-MS/MS analysis; type: ADME, organism-based; parameters: route oral, dose 3 mg/kg, time 24 hrs; conditions: in vivo; method in brief: as §2
[13] = AUC (0 to 24 hrs) in Sprague-Dawley rat at 3 mg/kg, po measured after 24 hrs by LC-MS/MS analysis; type: ADME, organism-based; parameters: route oral, time 24 hrs, dose 3 mg/kg; conditions: in vivo; method in brief: as §2
[14] = Half-life in Sprague-Dawley rat at 3 mg/kg, po measured for 24 hrs by LC-MS/MS analysis; type: ADME, organism-based; conditions: in vivo; method in brief: as §2
[15] = Toxicity in ob/ob mouse assessed as weight gain at 20 mg/kg, po administered once daily for 30 days and measured every 5 days; type: organism-based; conditions: in vivo, 720 h, time 30 day; method in brief: as §1
[16] = molecular target: T3, Peroxisome proliferator-activated receptor gamma (Homo sapiens, UniProt P37231); assay: Agonist activity at human PPARgamma transfected in human HEK293 cells incubated for 18 hrs by Renilla/Firefly dual-luciferase reporter assay; type: cell-based
T3 sequence (P37231 whole entry): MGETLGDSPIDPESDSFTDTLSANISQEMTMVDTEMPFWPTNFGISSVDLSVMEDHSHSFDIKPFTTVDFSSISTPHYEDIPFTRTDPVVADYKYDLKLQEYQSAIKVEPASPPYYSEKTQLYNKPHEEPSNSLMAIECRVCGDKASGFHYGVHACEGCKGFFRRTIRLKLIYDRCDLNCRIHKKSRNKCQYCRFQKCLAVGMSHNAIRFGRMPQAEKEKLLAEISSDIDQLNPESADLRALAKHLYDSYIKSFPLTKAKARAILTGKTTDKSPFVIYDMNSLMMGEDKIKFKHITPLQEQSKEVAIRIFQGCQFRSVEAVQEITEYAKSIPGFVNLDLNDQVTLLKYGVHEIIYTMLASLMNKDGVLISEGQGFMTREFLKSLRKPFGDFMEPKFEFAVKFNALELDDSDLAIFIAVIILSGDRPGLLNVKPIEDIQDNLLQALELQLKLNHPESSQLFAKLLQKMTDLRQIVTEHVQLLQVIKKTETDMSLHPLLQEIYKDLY

Q: Which EC50 [1] does the source give for `COc1ccc2c(c1)O/C(=C\c1cc(C)c(OCC(=O)O)c(C)c1)C2=O` here?
A: Its EC50 is greater than 10 µM.

Q: And the EC50 [2]?
A: The EC50 was 3.22 µM.

Q: Which EC50 [1] does the source give for `CCOc1ccc2c(c1)O/C(=C\c1cc(C)c(OC(C)(C)C(=O)O)c(C)c1)C2=O` here?
A: Its EC50 is 4.64 µM.

Q: With `Cc1cc(/C=C2\Oc3cc(OCC4CC4)ccc3C2=O)cc(C)c1OCC(=O)O` as the molecule, how does the EC50 [1] read?
A: The EC50 was greater than 10 µM.

Q: What does the source list for `CN(CCOc1ccc(CC2SC(=O)NC2=O)cc1)c1ccccn1` (stereo not given) [ROSIGLITAZONE]?
A: Activity [3]: Toxic; Activity [4]: Toxic; inhibition [5]: inactive; inhibition [6]: inactive; inhibition [7]: inactive; inhibition [8]: inactive; inhibition [9]: inactive; inhibition [10]: inactive

Q: Which EC50 [1] does the source give for `CCOc1ccc2c(c1)O/C(=C\c1cc(C)c(OCC(=O)O)c(C)c1)C2=O` here?
A: The EC50 was greater than 10 µM.

Q: For `Cc1cc(/C=C2\Oc3cc(OCCC(C)C)ccc3C2=O)cc(C)c1OC(C)(C)C(=O)O`, which EC50 [1] is on record?
A: Its EC50 is 7.72 µM.

Q: Which EC50 [1] does the source give for `Cc1cc(/C=C2\Oc3cc(OCC(C)C)ccc3C2=O)cc(C)c1OCC(=O)O` here?
A: Its EC50 is greater than 10 µM.

Q: For `CCCOc1ccc2c(c1)O/C(=C\c1cc(C)c(OC(C)(C)C(=O)O)c(C)c1)C2=O`, which EC50 [1] is on record?
A: Its EC50 is 6.91 µM.

Q: For `CCCOc1ccc2c(c1)O/C(=C\c1cc(C)c(OCC(=O)O)c(C)c1)C2=O`, which EC50 [1] is on record?
A: The EC50 was greater than 10 µM.

Q: For `COc1ccc2c(c1)O/C(=C\c1cc(C)c(OC(C)(C)C(=O)O)c(C)c1)C2=O`, which EC50 [1] is on record?
A: Its EC50 is 3.68 µM.

Q: With `Cc1cc(/C=C2\Oc3cc(OCC4CC4)ccc3C2=O)cc(C)c1OC(C)(C)C(=O)O` as the molecule, how does the CL/F [11] read?
A: The CL/F was 0.351 mL/min/kg.

Q: What about the Cmax [12] of the same molecule?
A: Its Cmax is 8670 ng/mL.

Q: And the AUC(0-t) at 24 h [13]?
A: Its AUC(0-t) at 24 h is 51100 ng·h/mL.

Q: What about the half-life [14] of the same molecule?
A: Its half-life is 3.85 h.

Q: What about the Activity [15] of the same molecule?
A: The Activity was “Non-Toxic”.

Q: What does the source list for `CSc1ccc(C(=O)/C=C/c2cc(C)c(OC(C)(C)C(=O)O)c(C)c2)cc1` [ELAFIBRANOR]?
A: EC50 [1]: 0.375 µM; EC50 [16]: 3.96 µM
